Bioassay records as filed in PubChem BioAssay.
XiGFP reactiv: reactivates the inactive X chromosome in mouse fibroblasts; activation, % at 7.58 µM; 360,000 tested, 0.055% active; XiGFP mouse fibroblasts, % GFP-positive cells imaging, 3 d; cells co-treated with 5-aza-dC sensitizer; scaled so ellipticine positive control = 100%;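 active means mean normalized replicate activation at least 10% and every replicate at or above 10%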
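System: SV40-immortalized XiGFP fibroblast cells, line 68-5-11 / Incubation: 3-day compound exposure, then 15 min fixation at room temperature / Compound: single concentration per compound, delivered by pin transfer / Buffer or medium: DMEM plus 5-aza-dC sensitizer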
E-sel inducer: E-selectin induction on HUVECs. HUVEC E-selectin immunofluorescence imaging; normalized: neutral wells 0, TNF-alpha wells 100. activation, % at 7.58 µM. 260,000 tested, 0.37% active. P16581;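 active means mean E-selectin-positive cell signal at least 10% of the positive control, reached in at least 60% of replicates, without over 20% cell loss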
Target sequence (P16581 whole entry, looked up): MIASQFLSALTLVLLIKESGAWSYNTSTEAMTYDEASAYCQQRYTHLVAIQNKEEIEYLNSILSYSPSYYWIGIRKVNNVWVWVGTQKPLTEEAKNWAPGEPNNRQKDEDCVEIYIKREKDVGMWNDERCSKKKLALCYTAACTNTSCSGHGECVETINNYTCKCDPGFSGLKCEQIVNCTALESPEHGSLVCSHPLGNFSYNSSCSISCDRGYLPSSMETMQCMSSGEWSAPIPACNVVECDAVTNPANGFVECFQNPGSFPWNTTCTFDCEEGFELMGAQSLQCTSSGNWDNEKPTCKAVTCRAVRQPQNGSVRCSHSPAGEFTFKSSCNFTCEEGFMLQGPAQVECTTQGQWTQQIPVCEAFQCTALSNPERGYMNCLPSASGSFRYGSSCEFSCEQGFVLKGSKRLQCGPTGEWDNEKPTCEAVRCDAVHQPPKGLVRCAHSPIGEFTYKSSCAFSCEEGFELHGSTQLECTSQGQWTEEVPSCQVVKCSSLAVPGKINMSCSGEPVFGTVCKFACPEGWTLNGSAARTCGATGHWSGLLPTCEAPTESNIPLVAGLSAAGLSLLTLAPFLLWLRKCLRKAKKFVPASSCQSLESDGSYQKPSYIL
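material = human umbilical vein endothelial cells (HUVEC), E-selectin induction | quantity = 3,000 cells/well | medium = EGM-2 growth medium on 0.1% gelatin-coated wells | technique = immunofluorescence imaging | read-out basis = % PE-positive cells | control set = TNF-alpha positive control, DMSO neutral control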
Large screens that a line does not name were inactive; ! = a repeat was not active. Only a selection was taken, and hits are over-represented in it overall.

Cc1ccc(S(=O)(=O)Nc2ccc3c(c2)C(=O)N([C@H](C)CO)C[C@@H](C)[C@H](CN(C)C(=O)NC2CCCCC2)O3)cc1	none
N#C/C(=C\c1ccc([N+](=O)[O-])o1)c1nc2ccccc2[nH]1	XiGFP reactiv 62 (no result: E-sel inducer)
CCN1CCN(S(=O)(=O)c2ccc(C(=O)Nc3sc4c(c3C(N)=O)CCN(CC)C4)cc2)CC1	XiGFP reactiv 54
O=C([C@@H]1N[C@@H]2c3ccc(-c4ccccc4F)c(=O)n3C[C@@H]2[C@H]1CO)N1CCCCC1	none
CC[N+]1=C(C)C(C)(C)c2cc(C)ccc21	XiGFP reactiv 73, E-sel inducer 169
COc1ccc(-c2cn(CC[C@@H]3CC[C@@H](NC(=O)Nc4ccc(F)cc4)[C@@H](CO)O3)nn2)cc1	none
C[C@@H]1CN([C@H](C)CO)C(=O)c2cccc(NC(=O)Nc3ccc4c(c3)OCO4)c2O[C@H]1CN(C)CC1CCCCC1	none
CN(C)Cc1cn(CC[C@H]2CC[C@H](NS(=O)(=O)c3ccccc3)[C@H](CO)O2)nn1	none
C/C=C/c1ccc2c(c1)O[C@@H](CN(C)C(=O)CC)[C@H](C)CN([C@H](C)CO)S2(=O)=O	none
O=S(=O)(Nc1cccc2[nH]ncc12)c1cccs1	E-sel inducer 33
CCOCCCNC(=O)C(c1ccc(Cl)cc1)N(Cc1cccs1)C(=O)c1ccccn1 (stereo not drawn)	none (no result: E-sel inducer)
CC1=CC2=NC(=O)CC(C)(C(=O)N(CC(=O)NC3CCCC3)Cc3ccccc3)N2C=C1 (stereo not drawn)	E-sel inducer 41
O=C(C[C@@H]1CC[C@@H]2[C@H](COC[C@@H](O)CN2S(=O)(=O)c2ccccc2)O1)N1CCOCC1	none
C[C@@H]1CN([C@@H](C)CO)C(=O)Cc2cc(NC(=O)Cn3cnnn3)ccc2O[C@H]1CN(C)C(=O)Nc1ccc(C(F)(F)F)cc1	E-sel inducer 415
O=C(CNC(=O)c1ccccc1)N=Nc1c(O)[nH]c2ccc(Br)cc12	none (no result: E-sel inducer)
COc1ccc2c3c([nH]c2c1)[C@H](CO)N(Cc1cc(F)ccc1F)CC31CCN(C(C)=O)CC1	none
CCC(=O)N(C)C[C@H]1Oc2ncc(Br)cc2C(=O)N([C@@H](C)CO)C[C@@H]1C	E-sel inducer 73
C[C@@H]1CN([C@@H](C)CO)S(=O)(=O)c2ccc(-c3ccncc3)cc2O[C@@H]1CN(C)Cc1ccc(Oc2ccccc2)cc1	none
COc1ccc(S(=O)(=O)Nc2ccc3c(c2)C(=O)N([C@@H](C)CO)C[C@H](C)[C@H](CN(C)Cc2ccc(Cl)c(Cl)c2)O3)cc1	none
COc1ccc(NC(=O)Nc2cccc3c2O[C@H](CN(C)C(=O)NC2CCCCC2)[C@H](C)CN([C@@H](C)CO)C3=O)cc1	none
C[C@H]1CN([C@@H](C)CO)C(=O)c2cc(-c3ccccc3)cnc2O[C@@H]1CN(C)C(=O)Cc1ccccn1	none
C[C@H]1CN([C@@H](C)CO)C(=O)c2cccc(NC(=O)Nc3ccc(F)cc3)c2O[C@@H]1CN(C)C(=O)NC1CCCCC1	E-sel inducer 69
C[C@H]1CN([C@@H](C)CO)C(=O)Cc2cc(NS(=O)(=O)c3cccs3)ccc2O[C@H]1CN(C)C(=O)Nc1ccc(F)cc1	none
COc1ccc2c3c(n(C)c2c1)[C@H](CO)N(C(C)=O)CC31CCN(Cc2cncnc2)CC1	none (no result: E-sel inducer)
C[C@H](CO)N1C[C@H](C)[C@H](CN(C)C(=O)Nc2ccc(F)cc2)Oc2ccc(NC(=O)Nc3ccc(C(F)(F)F)cc3)cc2CC1=O	none
O=C(C[C@H]1CC[C@H]2[C@@H](COC[C@H](O)CN2C(=O)c2ccccc2F)O1)N1CCCCC1	none
C[C@@H]1CN([C@H](C)CO)C(=O)Cc2cc(NC(=O)Cn3cnnn3)ccc2O[C@@H]1CN(C)C(=O)Nc1ccc(F)cc1	none
CC(C)NC(=O)N(C)C[C@@H]1Oc2ccc(NC(=O)Cn3cnnn3)cc2C(=O)N([C@H](C)CO)C[C@H]1C	E-sel inducer 59
C[C@H](CO)N1C[C@H](C)[C@@H](CN(C)CC2CCCCC2)Oc2c(NC(=O)Nc3ccc(F)cc3)cccc2C1=O	none
COc1cccc(-c2ccc([C@@H]3[C@H]4CN(C(=O)CN5CCOCC5)CC(=O)N4[C@H]3CO)cc2)c1	none
C[C@@H]1CN([C@H](C)CO)S(=O)(=O)c2ccc(-c3ccncc3)cc2O[C@H]1CN(C)Cc1ccc(Oc2ccccc2)cc1	E-sel inducer 131
COc1ccc(C#Cc2ccc3c(c2)[C@@H]2[C@@H](CCN2C(=O)c2ccncc2)[C@@H](CO)N3C)cc1	none
CCCC#Cc1ccc2c(c1)O[C@@H](CN(C)C(=O)c1ccncc1)[C@H](C)CN([C@@H](C)CO)S2(=O)=O	E-sel inducer 118
C[C@H](CO)N1C[C@H](C)[C@@H](CN(C)C(=O)C2CC2)Oc2cc(Br)ccc2S1(=O)=O	none (no result: E-sel inducer)
C[C@@H]1CN([C@@H](C)CO)C(=O)Cc2cc(NS(C)(=O)=O)ccc2O[C@H]1CN(C)CC1CCCCC1	none
CCOCCCNC(=O)C(c1ccc(C)cc1)N(Cc1cccs1)C(=O)c1ccccn1 (stereo not drawn)	XiGFP reactiv 26 (no result: E-sel inducer)
C[C@@H]1CN([C@H](C)CO)C(=O)c2cccc(NC(=O)c3ccc(-c4nccs4)cc3)c2O[C@H]1CN(C)Cc1ccc(Oc2ccccc2)cc1	E-sel inducer 75
C[C@H](CO)N1C[C@H](C)[C@H](CN(C)Cc2ccc(C(=O)O)cc2)OCCCC[C@H](C)Oc2ccc(NS(=O)(=O)c3ccc(F)cc3)cc2C1=O	none
O=c1ccc2[n+]([O-])c3ccc(O)cc3oc-2c1	E-sel inducer 193
CCCCCC[n+]1ccccc1/C=C/c1ccc(N(C)C)cc1	XiGFP reactiv 16
C[C@H]1CN([C@@H](C)CO)C(=O)Cc2cc(NC(=O)Nc3cccc4ccccc34)ccc2O[C@@H]1CN(C)C(=O)Nc1ccc(C(F)(F)F)cc1	E-sel inducer 55
C[C@@H]1CN([C@@H](C)CO)C(=O)Cc2cc(NC(=O)Cn3cnnn3)ccc2O[C@H]1CN(C)C(=O)Nc1ccc(F)cc1	E-sel inducer 86
C/C=C/c1ccc2c(c1)O[C@H](CN(C)C(=O)CC)[C@@H](C)CN([C@H](C)CO)S2(=O)=O	E-sel inducer 74
O=C(C[C@@H]1CC[C@H]2[C@@H](COC[C@@H](O)CN2Cc2cccc(Cl)c2)O1)NCc1cccc(F)c1	none
O=C(NCC[C@H]1CC[C@H](NC(=O)C2CCCCC2)[C@@H](CO)O1)c1cnccn1	none
CO[C@H]1CN(C)C(=O)c2cc(NS(C)(=O)=O)ccc2OC[C@H](C)N(Cc2ccccn2)C[C@H]1C	none
CN1C(=O)c2cc(NS(C)(=O)=O)ccc2OC[C@H]2O[C@H](CC(=O)NCc3ccccc3)CC[C@@H]21	none
COCCCn1c(=O)/c(=C\c2ccc(OC(F)F)c(OC)c2)s/c1=C(/C#N)C(N)=O	none
COc1ccc(S(=O)(=O)Nc2ccc3c(c2)C(=O)N([C@H](C)CO)C[C@@H](C)[C@@H](CN(C)Cc2ccc(Cl)c(Cl)c2)O3)cc1	E-sel inducer 29
COc1cccc(NC(=O)c2ccccc2)c1	none
COc1ccccc1NC(=O)N1CC(=O)N2[C@H](CO)[C@H](c3ccc(-c4cccc(C)c4)cc3)[C@@H]2C1	none
CCNc1nc(NC(C)(C)C)nc(Oc2ccc(=O)n(-c3ccccc3)n2)n1	E-sel inducer 43
CCOc1ccc(C(=O)NNC(=O)c2cc(C)oc2C)cc1	none
CCN1/C(=C/C(C)=C/c2sc3ccccc3[n+]2CC)Sc2ccccc21	E-sel inducer 155
C[C@@H]1CN([C@H](C)CO)C(=O)Cc2cc(NS(=O)(=O)c3cccs3)ccc2O[C@@H]1CN(C)C(=O)Nc1ccccc1	none
COc1ccc(S(=O)(=O)N2CCOCC2)cc1NC(=O)COC(=O)C1COc2ccccc2O1 (stereo not drawn)	E-sel inducer 118
